Bioassay records deposited in PubChem by Broad Institute.
This is a sample that favours compounds with a hit; in the whole collection about 2.6% have one here.
miR122 inh – miR-122 Renilla sensor signal increase in Huh7, primary screen, miR-122 inhibitor project, cell-based, single point, plate reader. activation (reporter increase), % at 12.5 µM. Huh7 miR-122 Renilla luciferase sensor, 48 h; neutral wells = 0, positive control = 100. AID 602342, 2012. 340,000 compounds, 0.3% hits;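 active = mean replicate activation score at least 90 and every replicate individually at or above 90; inconclusive = only one of the two criteria met; inactive = neither criterion met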;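 note: higher luciferase means less miR-122 activity so hits act as miR-122 inhibitors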
GSIS activator – GLuc luminescence reporter in INS-1E cells, primary screen for activators of glucose-dependent secretion of insulin; activation, % at 16.6 µM; INS-1E GLuc reporter insulin secretion, 2-3 h; AID 743287, 2014; 370,000 compounds, 0.61% hits;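 active = lowest replicate activation of at least 40%, so every replicate reaches that level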
DENV2 CPE rescue – inhibitors of DENV2 cytopathic effect, primary screen, cell-based, plate reader, single concentration; DENV2-infected cells, cytopathic effect rescue; CPE inhibition, % at 9.99 µM; 350,000 compounds, 1.7% hits; AID 651640, 2012; in the data active = CPE inhibition above about 20%, passing the limit was not always enough; inconclusive = no clear call, values can overlap the other calls; tested in BHK-21 cells
CFTR F508del cor – F508del CFTR correction, initial screen, CFBE line, single point. 350,000 compounds, 0.36% hits. CFBE cells, YFP halide quenching; stimulated with forskolin plus potentiator P3; % fluorescence drop versus neutral controls. activity (quench increase), % at 7.58 µM;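 active = mean added fluorescence quench of at least 8% versus neutral control, with both replicates also reaching 8%; inconclusive = only one of the mean or replicate conditions met; inactive = mean below 8% and not both replicates reaching 8%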;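 note: cells transiently co-express mutant CFTR-F508del with the halide-sensitive YFP; corrector assay measuring rescue of mutant channel to the surface after 24 h compound exposure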
ERAP1 HTS inh – human ERAP1 aminopeptidase inhibitors, primary screen, biochemical, single point, plate reader; inhibition, % at 10.7 µM; recombinant ERAP1, Leu-AMC fluorescence, 60 min; Endoplasmic reticulum aminopeptidase 1 (Homo sapiens), Q9NZ08; 340,000 compounds, 0.15% hits;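 active = mean replicate inhibition of at least 30%, or all replicates individually reaching that 30% level; inactive = mean below 30% and not every replicate reaching it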
Target sequence (Q9NZ08 whole entry, looked up): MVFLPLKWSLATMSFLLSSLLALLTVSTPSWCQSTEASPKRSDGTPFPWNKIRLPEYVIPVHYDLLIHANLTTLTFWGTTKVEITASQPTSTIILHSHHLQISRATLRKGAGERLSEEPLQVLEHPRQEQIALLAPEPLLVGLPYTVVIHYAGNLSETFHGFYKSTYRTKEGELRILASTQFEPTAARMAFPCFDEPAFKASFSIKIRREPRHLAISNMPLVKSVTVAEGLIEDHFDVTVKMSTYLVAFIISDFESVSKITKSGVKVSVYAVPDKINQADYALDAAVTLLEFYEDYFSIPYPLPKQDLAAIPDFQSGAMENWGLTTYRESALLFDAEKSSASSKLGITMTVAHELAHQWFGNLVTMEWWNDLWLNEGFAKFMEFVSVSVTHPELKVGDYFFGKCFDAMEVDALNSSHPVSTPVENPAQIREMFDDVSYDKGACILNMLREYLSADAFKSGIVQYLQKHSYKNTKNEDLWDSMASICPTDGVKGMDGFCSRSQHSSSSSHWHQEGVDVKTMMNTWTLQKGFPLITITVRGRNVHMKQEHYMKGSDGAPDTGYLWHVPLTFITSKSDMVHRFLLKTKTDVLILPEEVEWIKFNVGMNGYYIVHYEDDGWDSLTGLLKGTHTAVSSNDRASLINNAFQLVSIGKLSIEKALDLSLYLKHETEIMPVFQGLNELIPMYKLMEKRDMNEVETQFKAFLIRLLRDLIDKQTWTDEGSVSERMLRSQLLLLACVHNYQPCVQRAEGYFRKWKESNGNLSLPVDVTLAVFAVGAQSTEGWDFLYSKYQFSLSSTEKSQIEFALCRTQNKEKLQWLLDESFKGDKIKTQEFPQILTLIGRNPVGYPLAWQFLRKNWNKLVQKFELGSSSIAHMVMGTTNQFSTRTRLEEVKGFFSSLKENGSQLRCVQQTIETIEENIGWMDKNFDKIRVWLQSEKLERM
E-selectin induc – E-selectin induction in HUVECs, primary screen, imaging, HUVEC, immunofluorescence imaging, single point | P16581 | normalized: neutral wells 0, TNF-alpha wells 100 | activation, % at 7.58 µM | 260,000 compounds, 0.37% hits | AID 686992, 2013;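 active = mean E-selectin-positive cell signal at least 10% of the positive control, reached in at least 60% of replicates, without over 20% cell loss; inconclusive = no rule given, readout overlaps actives, possibly toxicity-flagged; inactive = the rest, including those meeting only one limit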
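Test system: HUVEC | Signal: Immunofluorescence imaging | Read-out: Percent E-selectin-positive cells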
Each line names hits and unclear results; the compound was inactive in the other large screens; ! = not confirmed by another sample; [ ] = another dose, or the depositor's remark.

c1ccc(-c2ccncc2)nc1	DENV2 CPE rescue 79.0
Cc1ccc(-n2c(Cc3ccccc3)n[nH]c2=S)c(C)c1	none (no result: miR122 inh, E-selectin induc)
COc1ccc(NC(=O)N[C@H]2CC[C@H](CCNS(=O)(=O)c3ccccc3F)O[C@H]2CO)cc1	none (no result: miR122 inh)
COc1ccccc1CN1C[C@H](C)[C@H](OC)CN(C)C(=O)c2ccc(NC(C)=O)cc2OC[C@H]1C	DENV2 CPE rescue 43
C[C@@H]1CN([C@H](C)CO)C(=O)c2cc(NC(=O)Nc3ccc(F)cc3)ccc2O[C@@H](C)CCCCO[C@H]1CN(C)C(=O)NC1CCCCC1	DENV2 CPE rescue 20.8 (no result: E-selectin induc)
O=C([C@H]1O[C@@H](n2ccc(=O)[nH]c2=O)[C@H](O)[C@@H]1O)N1CCN(c2ccc(Cl)cn2)CC1	DENV2 CPE rescue 44.5
CCCC#Cc1ccc2c(c1)O[C@@H](CN(C)C(=O)C1CCC1)[C@H](C)CN([C@@H](C)CO)S2(=O)=O	none
Cc1noc(C)c1NC(=O)Nc1ccc2c(c1)C(=O)N([C@@H](C)CO)C[C@H](C)[C@H](CN(C)C(=O)Nc1ccc(F)cc1)O2	none
CCOc1ccc(N(CC(=O)NC2CCCC(C)C2C)S(=O)(=O)c2c(C)noc2C)cc1 (stereo unspecified)	DENV2 CPE rescue 26 (no result: miR122 inh, ERAP1 HTS inh, E-selectin induc)
O=C(CCN1CCCCC1)N[C@@H]1CC[C@H](CCNS(=O)(=O)c2ccc(Cl)cc2)O[C@H]1CO	none (no result: miR122 inh)
CCOc1cc(C(c2c(C)[nH][nH]c2=O)c2c(C)[nH][nH]c2=O)ccc1OCc1ccc([N+](=O)[O-])cc1	none (no result: GSIS activator, DENV2 CPE rescue, CFTR F508del cor, ERAP1 HTS inh, E-selectin induc)
Cc1ccsc1CN(C)Cc1nc(C2CC2)no1	E-selectin induc 513 (no result: miR122 inh)
CCNC(=O)c1cc2c(c(-c3cccc(-c4cccc(OC)c4)c3)n1)[C@H](CCO)N([S@@](=O)C(C)(C)C)C2	none (no result: miR122 inh)
COc1cccc2c1C(=O)c1c(O)c3c(c(O)c1C2=O)C[C@@](O)(C(C)=O)C[C@@H]3O[C@H]1C[C@H](N)[C@H](O)[C@H](C)O1	CFTR F508del cor 75 (no result: GSIS activator, E-selectin induc)
COc1cccc(OC)c1-c1cnc(NC(C)=O)cn1	DENV2 CPE rescue 24
O=C(N[C@@H]1CC[C@@H](CCNS(=O)(=O)c2ccc(Cl)cc2)O[C@@H]1CO)c1cccc(F)c1	none (no result: miR122 inh)
CNC[C@H]1OCc2ccccc2-c2c(n(C)c3ccccc23)C(=O)N([C@@H](C)CO)C[C@@H]1C	none (no result: miR122 inh, DENV2 CPE rescue, CFTR F508del cor, ERAP1 HTS inh, E-selectin induc)
CS(=O)(=O)NCCNc1ccc(Cl)cc1[N+](=O)[O-]	none (no result: miR122 inh, DENV2 CPE rescue)
COc1ccc(CN(C)C[C@H]2OCCCC[C@@H](C)Oc3ccc(NS(=O)(=O)c4cn(C)cn4)cc3C(=O)N([C@@H](C)CO)C[C@H]2C)cc1	none
COc1ccc(C(=O)Nc2ccccc2C(=O)Nc2ccccc2)cc1	CFTR F508del cor 8.8
COCC(=O)N1[C@H](CO)[C@H](c2ccc(-c3ccccc3OC)cc2)C12CN(C(C)=O)C2	none (no result: miR122 inh)
C[C@@H]1CN([C@@H](C)CO)C(=O)c2cc(Br)cnc2O[C@H]1CN(C)C(=O)C1CCC1	none (no result: DENV2 CPE rescue, ERAP1 HTS inh)
Cc1nc(N)nc2c1CCCC2	GSIS activator 43 (no result: miR122 inh, DENV2 CPE rescue, CFTR F508del cor, ERAP1 HTS inh, E-selectin induc)
Cc1ccc(NC(=O)c2cc(Cl)nc3ccccc23)cc1	none (no result: GSIS activator, DENV2 CPE rescue, CFTR F508del cor, ERAP1 HTS inh, E-selectin induc)
COc1cccc(/C=N/Nc2ncnc3c2[nH]c2ccc(C)cc23)c1OC	none (no result: miR122 inh, ERAP1 HTS inh)
Fc1cccc(CN2C[C@@H]3N[C@H](C2)C3c2ccc(/C=C/c3ccccc3)cc2)c1 (stereo partly specified)	GSIS activator 471.3! (no result: miR122 inh, ERAP1 HTS inh)
CCOC(=O)c1sc(NC(=O)CN2C(=O)C3CC=CCC3C2=O)nc1C (stereo unspecified)	E-selectin induc 150.5
Cc1ccc(-n2nnnc2-c2nc3ccccc3s2)cc1	none (no result: miR122 inh, DENV2 CPE rescue, CFTR F508del cor, ERAP1 HTS inh, E-selectin induc)
CN(C)S(=O)(=O)n1cc(/C=C(\NC(=O)c2ccccc2Cl)C(=O)NCCCn2ccnc2)c2ccccc21	miR122 inh 125
CC1CCCC12NC(=O)NC2=O (stereo unspecified)	none (no result: miR122 inh)
CSc1ccc2nnc(-c3cccc(F)c3)n2n1	GSIS activator 53 (no result: DENV2 CPE rescue, CFTR F508del cor, ERAP1 HTS inh, E-selectin induc)
COC(=O)CSc1nc2ccccc2nc1SCC(=O)OC	GSIS activator 66.9 (no result: DENV2 CPE rescue, CFTR F508del cor, ERAP1 HTS inh, E-selectin induc)
CCc1cc(Cn2nc(-c3ccccc3)cc2C(=O)O)on1	none (no result: miR122 inh)
Cc1ccc(S(=O)(=O)N[C@@H]2C=C[C@@H](CC(=O)N3CCc4ccccc4C3)O[C@@H]2CO)cc1	DENV2 CPE rescue 28 (no result: miR122 inh)
Fc1ccc(NC(=S)Nc2cc(-c3ccccc3)[nH]n2)cc1Cl	E-selectin induc 30
CCCN1C(=O)/C(=C/c2ccncc2)SC1=S	none (no result: miR122 inh, CFTR F508del cor, E-selectin induc)
C[C@@H]1CN([C@H](C)CO)C(=O)c2cc(NC(=O)Nc3cccc4ccccc34)ccc2O[C@@H](C)CCCCO[C@H]1CN(C)Cc1ccc(Cl)c(Cl)c1	none (no result: miR122 inh)
CCN=C1S/C(=C\c2ccc(O)c(OCC)c2)C(=O)N1CC	GSIS activator 57 (no result: miR122 inh, CFTR F508del cor)
CN(C)CC#Cc1ccc([C@H]2[C@H](CO)N3CCCCN(C(=O)Nc4ccccc4F)C[C@@H]23)cc1	none (no result: DENV2 CPE rescue, ERAP1 HTS inh)
CCOC(=O)CC1(C)Sc2ccccc2N1S(=O)(=O)c1ccc(C)cc1 (stereo unspecified)	DENV2 CPE rescue 63 (no result: miR122 inh)
COc1cc2c[n+](C)c3c4ccccc4ccc3c2cc1OC	CFTR F508del cor 9.7 (no result: E-selectin induc)
Cc1cccc(NC(=O)CN2C(=O)C3CC=CCC3C2=O)c1C (stereo unspecified)	none (no result: GSIS activator, CFTR F508del cor, E-selectin induc)
CCCn1c(NC(=O)C2CCN(C(=O)c3ccccc3C)CC2)nc2ccccc21	none (no result: miR122 inh)
C[C@@H]1CN([C@@H](C)CO)C(=O)c2cccc(NC(=O)CCCCCC(=O)Nc3ccccc3N)c2O[C@@H]1CN(C)Cc1ccc(Oc2ccccc2)cc1	none (no result: miR122 inh)
CO[C@H]1CN(C)C(=O)c2cc(NS(C)(=O)=O)ccc2OC[C@@H](C)N(C(=O)CN(C)C)C[C@@H]1C	none
CN1CCN(C(=O)C[C@H]2CC[C@@H]3[C@H](COC[C@H](O)CN3Cc3cccc(Cl)c3)O2)CC1	none
COC(=O)C1=C(C)N(Cc2ccc(C(F)(F)F)cc2)C(=NCc2ccccc2C(F)(F)F)NC1c1cccc(Cl)c1 (stereo unspecified)	GSIS activator 241.7 (no result: miR122 inh)
CC(C)(C)[S@@](=O)N1Cc2cc(C(=O)N3CCOCC3)nc(-c3cccc(C4=CCCC4)c3)c2[C@H]1CCO	none (no result: miR122 inh, DENV2 CPE rescue, CFTR F508del cor, ERAP1 HTS inh, E-selectin induc)
COC(=O)C1=C(C)N(Cc2ccc(C(F)(F)F)cc2)C(=NCc2ccccc2C(F)(F)F)NC1c1ccc(Cl)cc1 (stereo unspecified)	GSIS activator 49.1 (no result: miR122 inh)
COc1ccc(C(=O)N2C[C@@H]3[C@H](c4ccccc42)[C@H](CO)N3Cc2ccccc2)cc1	none
